Data published in article PMC7453301 (Journal of Pesticide Science, 2020).
Converted amounts (≈) assume the structure as drawn.

Tests used:
Solubility in water = assay type: physicochemical
Outline: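 Water solubility measured at 20°C, reported in mg/L.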

Marssonina blotch = experiment: Field trials, apple Marssonina blotch; assay type: in vivo; conditions: PARADE 15FL; field trials Aomori Prefecture 2010 and 2013
[1] = tested on: SDH derived from Sclerotinia minor; experiment: SDH inhibition, DCIP method; assay type: biochemical; conditions: read-out: SDH IC50
[2] = biological target: SDH derived from Botrytis cinerea (Botrytis cinerea, UniProt A0A384J5E4+D2IH01+D2IH03); experiment: SDH inhibition, DCIP method; assay type: biochemical
[3] = biological target: SDH derived from Blumeria graminis (Blumeria graminis, UniProt N1J5Q8+N1JC31+N1JIS1); experiment: SDH inhibition, DCIP method; assay type: biochemical
SDH derived from Blumeria graminis, sequence (N1J5Q8 1-245): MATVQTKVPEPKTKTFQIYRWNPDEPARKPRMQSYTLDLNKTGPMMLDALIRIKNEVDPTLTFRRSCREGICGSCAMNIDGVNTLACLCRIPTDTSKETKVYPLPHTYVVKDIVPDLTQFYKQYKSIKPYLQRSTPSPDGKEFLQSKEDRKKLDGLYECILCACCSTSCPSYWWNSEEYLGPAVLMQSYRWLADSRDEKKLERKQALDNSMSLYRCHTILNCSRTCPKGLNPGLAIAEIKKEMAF
SDH derived from Blumeria graminis, sequence (N1JC31 44-188): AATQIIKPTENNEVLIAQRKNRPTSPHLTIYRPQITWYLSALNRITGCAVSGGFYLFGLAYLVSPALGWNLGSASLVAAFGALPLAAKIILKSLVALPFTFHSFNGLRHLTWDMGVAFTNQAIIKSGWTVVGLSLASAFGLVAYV
SDH derived from Blumeria graminis, sequence (N1JIS1 58-186): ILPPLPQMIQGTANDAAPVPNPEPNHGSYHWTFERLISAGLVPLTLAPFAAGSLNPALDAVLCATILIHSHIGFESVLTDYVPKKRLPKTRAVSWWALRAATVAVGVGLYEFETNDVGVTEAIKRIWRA
SDH derived from Blumeria graminis, sequence (N1JEV1 49-662 partner): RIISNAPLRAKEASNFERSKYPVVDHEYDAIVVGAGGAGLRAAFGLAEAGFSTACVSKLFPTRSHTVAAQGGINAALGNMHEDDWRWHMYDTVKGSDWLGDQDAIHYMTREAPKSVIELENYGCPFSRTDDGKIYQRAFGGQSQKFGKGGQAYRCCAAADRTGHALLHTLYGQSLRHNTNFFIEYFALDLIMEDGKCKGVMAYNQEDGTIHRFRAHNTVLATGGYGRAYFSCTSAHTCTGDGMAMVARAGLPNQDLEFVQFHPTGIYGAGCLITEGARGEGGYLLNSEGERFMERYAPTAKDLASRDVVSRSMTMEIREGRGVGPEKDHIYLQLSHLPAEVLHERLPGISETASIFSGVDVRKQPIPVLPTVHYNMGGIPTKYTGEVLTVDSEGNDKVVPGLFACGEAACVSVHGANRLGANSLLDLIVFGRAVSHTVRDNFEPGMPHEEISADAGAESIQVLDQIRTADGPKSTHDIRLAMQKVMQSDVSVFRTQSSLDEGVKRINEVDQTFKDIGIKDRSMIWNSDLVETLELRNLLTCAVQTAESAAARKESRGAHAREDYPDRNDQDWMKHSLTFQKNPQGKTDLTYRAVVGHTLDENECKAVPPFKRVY

[4] = biological target: SDH derived from Venturia inaequalis (Venturia inaequalis, UniProt A0A0H4U4T0+A0A370JIY7+A0A8H3Z7E8); experiment: SDH inhibition, DCIP method; assay type: biochemical; conditions: read-out: SDH IC50
SDH derived from Venturia inaequalis, sequence (A0A0H4U4T0 26-281): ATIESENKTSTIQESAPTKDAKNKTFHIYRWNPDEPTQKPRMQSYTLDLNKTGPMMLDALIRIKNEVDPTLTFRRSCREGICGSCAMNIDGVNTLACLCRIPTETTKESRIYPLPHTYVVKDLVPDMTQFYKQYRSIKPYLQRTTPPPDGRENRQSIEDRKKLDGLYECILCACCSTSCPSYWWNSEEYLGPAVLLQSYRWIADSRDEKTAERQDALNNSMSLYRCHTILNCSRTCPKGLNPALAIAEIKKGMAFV
SDH derived from Venturia inaequalis, sequence (A0A370JIY7 44-187): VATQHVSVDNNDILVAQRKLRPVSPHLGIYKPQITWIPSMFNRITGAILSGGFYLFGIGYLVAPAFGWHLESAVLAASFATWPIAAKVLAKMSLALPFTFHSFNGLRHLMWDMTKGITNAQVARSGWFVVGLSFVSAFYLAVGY
SDH derived from Venturia inaequalis, sequence (A0A8H3Z7E8 72-200): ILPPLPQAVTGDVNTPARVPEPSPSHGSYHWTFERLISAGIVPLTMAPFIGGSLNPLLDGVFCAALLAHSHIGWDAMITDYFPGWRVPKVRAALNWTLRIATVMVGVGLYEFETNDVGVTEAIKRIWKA
SDH derived from Venturia inaequalis, sequence (A0A8H3ZBE1 860-1473 partner): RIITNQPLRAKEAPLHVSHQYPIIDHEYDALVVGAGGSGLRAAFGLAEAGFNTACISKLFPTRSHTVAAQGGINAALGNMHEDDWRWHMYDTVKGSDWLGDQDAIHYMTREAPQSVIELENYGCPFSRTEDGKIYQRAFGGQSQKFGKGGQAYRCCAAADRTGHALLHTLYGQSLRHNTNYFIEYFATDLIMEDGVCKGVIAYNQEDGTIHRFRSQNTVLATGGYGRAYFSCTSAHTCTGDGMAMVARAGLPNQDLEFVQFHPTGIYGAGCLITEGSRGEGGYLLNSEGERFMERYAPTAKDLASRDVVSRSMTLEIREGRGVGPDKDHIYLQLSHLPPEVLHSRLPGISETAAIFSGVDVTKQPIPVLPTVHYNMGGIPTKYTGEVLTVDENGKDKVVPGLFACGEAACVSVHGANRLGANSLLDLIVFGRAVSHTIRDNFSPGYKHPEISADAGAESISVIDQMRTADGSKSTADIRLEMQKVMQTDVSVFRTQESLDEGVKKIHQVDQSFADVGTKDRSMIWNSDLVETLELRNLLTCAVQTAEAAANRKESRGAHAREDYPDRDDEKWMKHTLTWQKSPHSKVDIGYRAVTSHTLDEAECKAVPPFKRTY

[5] = tested on: SDH derived from Alternaria brassicae; experiment: SDH inhibition, DCIP method; assay type: biochemical; conditions: read-out: SDH IC50
[6] = biological target: SDH derived from Magnaporthe oryzae (Pyricularia oryzae, UniProt A0ABQ8NN34+G4N2P5+G4NB04); assay type: biochemical; conditions: read-out: SDH IC50
[7] = biological target: SDH derived from Puccinia recondita (Puccinia triticina, UniProt A0A0C4ES27+A0A180H0E4+A0A915VLF5); experiment: SDH inhibition, DCIP method; assay type: biochemical; conditions: read-out: SDH IC50
[8] = biological target: SDH derived from Rhizoctonia solani (Rhizoctonia solani, UniProt A0A074S2N8+A0A0B7FBK7+A0A0B7FK09); experiment: SDH inhibition, DCIP method; assay type: biochemical; conditions: read-out: SDH IC50
[9] = tested on: SDH derived from Pythium aphanidermatum; experiment: SDH inhibition, DCIP method; assay type: biochemical
[10] = biological target: SDH derived from Brassica oleracea (Cabbage) (Brassica oleracea, UniProt A0A0D3B707+A0A0D3E0G9+A0A0D3EGP9); experiment: SDH inhibition, DCIP method; assay type: biochemical; conditions: nontarget SDH
SDH derived from Brassica oleracea (Cabbage), sequence (A0A0D3E0G9 29-281): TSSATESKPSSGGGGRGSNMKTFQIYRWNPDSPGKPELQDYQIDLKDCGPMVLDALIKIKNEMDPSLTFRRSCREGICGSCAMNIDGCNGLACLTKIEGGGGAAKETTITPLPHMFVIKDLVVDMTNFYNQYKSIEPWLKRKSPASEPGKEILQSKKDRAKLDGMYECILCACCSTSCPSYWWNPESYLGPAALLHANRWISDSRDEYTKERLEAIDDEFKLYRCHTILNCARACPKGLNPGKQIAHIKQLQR
SDH derived from Brassica oleracea (Cabbage), sequence (A0A0D3EGP9 103-213): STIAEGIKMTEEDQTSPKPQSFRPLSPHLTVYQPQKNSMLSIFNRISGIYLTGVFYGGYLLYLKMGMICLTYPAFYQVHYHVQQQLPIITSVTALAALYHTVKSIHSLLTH
SDH derived from Brassica oleracea (Cabbage), sequence (A0A0D3B707 83-139): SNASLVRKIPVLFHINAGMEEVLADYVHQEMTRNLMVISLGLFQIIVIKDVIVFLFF
SDH derived from Brassica oleracea (Cabbage), sequence (A0A0D3D8D6 28-626 partner): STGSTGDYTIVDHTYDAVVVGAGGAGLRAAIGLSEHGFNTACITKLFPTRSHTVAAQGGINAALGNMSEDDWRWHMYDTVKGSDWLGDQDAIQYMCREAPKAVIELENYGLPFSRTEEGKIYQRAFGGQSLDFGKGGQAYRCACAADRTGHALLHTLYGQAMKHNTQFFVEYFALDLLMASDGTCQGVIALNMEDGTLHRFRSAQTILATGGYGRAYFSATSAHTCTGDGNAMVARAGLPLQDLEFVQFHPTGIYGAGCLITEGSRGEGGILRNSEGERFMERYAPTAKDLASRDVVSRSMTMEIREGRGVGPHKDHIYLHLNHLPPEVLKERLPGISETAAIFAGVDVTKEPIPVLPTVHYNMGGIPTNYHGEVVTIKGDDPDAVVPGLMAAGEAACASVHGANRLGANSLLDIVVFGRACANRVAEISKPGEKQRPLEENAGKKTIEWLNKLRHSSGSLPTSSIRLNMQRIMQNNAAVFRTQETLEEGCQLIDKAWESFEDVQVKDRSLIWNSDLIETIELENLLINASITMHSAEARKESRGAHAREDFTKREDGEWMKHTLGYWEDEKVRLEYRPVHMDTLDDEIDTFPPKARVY

[11] = biological target: SDH derived from Solanum lycopersicum (Tomato) (Solanum lycopersicum, UniProt D2KQI9+Q952Q7+Q952R1); experiment: SDH inhibition, DCIP method; assay type: biochemical; conditions: nontarget SDH
[12] = biological target: SDH derived from Cucumis sativus (Cucumber) (Cucumis sativus, UniProt A0A0A0LBZ3+G3EIY8+G3EJ03); experiment: SDH inhibition, DCIP method; assay type: biochemical; conditions: nontarget SDH
[13] = biological target: SDH derived from Mus musculus (Mouse) (Mus musculus, UniProt Q9CQA3+Q9CXV1+Q9CZB0); experiment: SDH inhibition, DCIP method; assay type: biochemical
SDH derived from Mus musculus (Mouse), sequence (Q9CQA3 31-282): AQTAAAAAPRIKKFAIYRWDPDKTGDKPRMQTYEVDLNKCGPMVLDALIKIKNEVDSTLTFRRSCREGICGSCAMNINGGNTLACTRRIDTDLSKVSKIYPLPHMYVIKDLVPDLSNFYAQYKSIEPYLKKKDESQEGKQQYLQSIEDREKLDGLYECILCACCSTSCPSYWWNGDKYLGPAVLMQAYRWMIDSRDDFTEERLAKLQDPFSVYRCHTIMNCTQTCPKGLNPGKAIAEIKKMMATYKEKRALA
SDH derived from Mus musculus (Mouse), sequence (Q9CZB0 30-169): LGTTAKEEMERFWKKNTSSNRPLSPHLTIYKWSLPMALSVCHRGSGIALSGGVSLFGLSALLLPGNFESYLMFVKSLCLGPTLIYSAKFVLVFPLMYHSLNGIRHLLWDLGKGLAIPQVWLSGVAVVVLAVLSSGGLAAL
SDH derived from Mus musculus (Mouse), sequence (Q9CXV1 57-159): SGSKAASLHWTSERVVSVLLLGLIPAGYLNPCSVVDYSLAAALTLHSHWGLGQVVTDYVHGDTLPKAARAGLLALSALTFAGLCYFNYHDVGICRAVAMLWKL
SDH derived from Mus musculus (Mouse), sequence (Q8K2B3 43-664 partner): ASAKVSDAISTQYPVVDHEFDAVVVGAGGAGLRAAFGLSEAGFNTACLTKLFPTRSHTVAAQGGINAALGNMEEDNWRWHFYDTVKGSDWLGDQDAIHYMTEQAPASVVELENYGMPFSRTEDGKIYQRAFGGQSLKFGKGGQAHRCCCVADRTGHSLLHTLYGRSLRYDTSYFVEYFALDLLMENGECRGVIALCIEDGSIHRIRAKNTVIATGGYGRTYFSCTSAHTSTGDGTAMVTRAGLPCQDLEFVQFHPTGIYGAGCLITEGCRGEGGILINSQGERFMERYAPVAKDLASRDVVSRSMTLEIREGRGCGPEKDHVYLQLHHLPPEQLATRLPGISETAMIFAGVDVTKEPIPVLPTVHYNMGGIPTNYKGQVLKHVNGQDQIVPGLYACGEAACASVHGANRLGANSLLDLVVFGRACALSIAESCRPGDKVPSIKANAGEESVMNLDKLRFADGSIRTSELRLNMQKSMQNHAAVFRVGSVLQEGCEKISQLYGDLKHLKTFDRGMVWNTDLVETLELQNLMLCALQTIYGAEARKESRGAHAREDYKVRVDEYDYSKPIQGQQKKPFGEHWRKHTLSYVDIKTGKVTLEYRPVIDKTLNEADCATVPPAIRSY

Gray mold (Cucumber) = conditions: cited from earlier work
Brown rust (Wheat) = conditions: cited from earlier work
Powdery mildew (Barley) = conditions: cited from earlier work
Sclerotinia sclerotiorum = conditions: cited from earlier work

## O=C(Nc1ccccc1-c1ccc(F)c(F)c1)c1nccnc1C(F)(F)F [Compound 9, N-(3′,4′-difluorobiphenyl-2-yl)-3-(trifluoromethyl)pyrazine-2-carboxamide]
Solubility in water
  solubility: 2.32 µg/mL (≈ 6.12 µM)
Marssonina blotch
  residual activity against Marssonina blotch of apple: excellent residual activity
[1]
  IC50: 0.7 nM
[2]
  IC50: 4.1 nM
[3]
  IC50: 5.8 nM
[4]
  IC50: 18.9 nM
[5]
  IC50: 2.1 nM
[6]
  IC50: 2500 nM
[7]
  IC50: 14.4 nM
[8]
  IC50: 5.9 nM
[9]; oomycete Pythium aphanidermatum
  SDH inhibitory activity: no inhibitory activity
[9]; read-out: SDH IC50, Pythium aphanidermatum
  IC50: > 8 µM
[10]
  SDH inhibitory activity: did not show any inhibitory activity
[11]
  SDH inhibitory activity: did not show any inhibitory activity
[12]
  SDH inhibitory activity: did not show any inhibitory activity
[13]
  IC50: > 32 µM
[13]; nontarget SDH, mice
  SDH inhibitory activity: did not show any inhibitory activity
Gray mold (Cucumber)
  Fungicidal activity EC80, Gray mold (Cucumber): 2–10 mg a.i./L
Brown rust (Wheat)
  Fungicidal activity EC80, Brown rust (Wheat): 0.5–2 mg a.i./L
Powdery mildew (Barley)
  Fungicidal activity EC80, Powdery mildew (Barley): 0.5–2 mg a.i./L
Sclerotinia sclerotiorum
  inhibition activity against apothecium formation: exhibits inhibition activity
